This excerpt belongs to a sample that is enriched for hits.
HCT116 bCat-KO: beta-catenin-lacking colon tumor cell growth suppression; viability, % at 10 µM; AID 818; HCT116 beta-catenin knockout viability, CellTiter-Glo, 60 h; hits give low values; hit rate 1.5% among 140,000;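 active = viability at or under a set limit, the compound median less 4 SD, cut at about 6% in these data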
H69AR growth 86K: growth inhibitors of human H69AR lung tumor cells; H69AR lung tumor viability, ATP luminescence, 72 h; hits give low values; viability, % at 10 µM; hit rate 6% among 85,000; AID 598;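 active = viability at or below 40%; inactive = viability above 40%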;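 also: multidrug resistant small cell line overexpressing MRP-1 efflux transporter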
Fibroblast inh: blocks proliferation of human lung fibroblasts. LL 47 human lung fibroblast viability, ATP luminescence; hits give low values. viability, % at 10 µM. hit rate 1.1% among 85,000;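 active = viability at or below 50% in the single dose screen; inactive = viability above 50%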;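 also: compound exposure lasted 72 h before the ATP readout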
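Material: Human LL 47 lung fibroblast cells | Input: 1,150 cells/well | Buffer or medium: IMEM plus 15% FBS | Compound dosing: 0.1% DMSO in all compound wells | Times: Overnight cell rest, 72 h compound treatment at 37 °C | Signal: CellTiter-Glo luminescence measuring cellular ATP | Measure: % viability versus median cells-only luminescence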
HCT116 PTEN-null: PTEN-deleted cell growth suppression; hit rate 1.2% among 140,000; HCT116 PTEN-null viability, CellTiter-Glo, 60 h; hits give low values; viability, % at 10 µM;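 active = viability at or below a set limit, 4 SD under the median of all tested compounds, cut at about 3.7% in these data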;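 also: PTEN knockout HCT116 line with beta catenin targeted HCT116 as companion control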
HUVEC prolif 384: inhibitors of human endothelial cell proliferation; viability, % at 10 µM (by protocol); hit rate 1.1% among 86,000; AID 648; HUVEC proliferation, CellTiter-Glo luminescence, 72 h; hits give low values;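 active = viability at or below 30%; inactive = viability above 30%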
Numbers stand for hits; 0 = inactive; - = not tested or not shown.

SMILES	HCT116 bCat-KO	H69AR growth 86K	Fibroblast inh	HCT116 PTEN-null	HUVEC prolif 384
CCCN1C(=O)/C(=C2\SC(N3CCCCC3)=NC2=O)c2ccccc21	0	19	-	0	0
CCOC(=O)c1c(C)[nH]c(C)c1C(=O)CSc1nnc(-c2ccc(OC(F)F)cc2)o1	0	0	0	0	0
Cc1cc(=O)[nH]c(SCC(=O)Nc2ccccc2C#N)c1C#N	0	-	-	0	-
CC(C)Cn1c(=O)c(C(=O)NCc2ccccn2)c(O)c2ccccc21	0	28.5	0	0	0
Cc1cc(C(=O)CSc2nnnn2-c2ccccc2)c(C)n1CCc1ccccc1	0	19	0	0	0
N=c1c2c(-c3ccccc3)c(-c3ccccc3)oc2ncn1CCCN1CCOCC1	0	0	0	0	8.9
CCC(C)NS(=O)(=O)c1ccc(S(=O)(=O)N2CC=C(c3ccc(F)cc3)CC2)cc1 (stereo not drawn)	0	-	-	0	-
CC1=C(C(=O)OC(C)C)C(c2cn(-c3ccccc3)nc2-c2cccs2)NC(=O)N1 (stereo not drawn)	0	-	-	0	-
COC(=O)c1ccc(/C=C/C(=O)c2ccc(OC)c(OC)c2)cc1	3.3	-	-	1.6	-
CCN1CCN(C2=C(Cl)C(=O)N(Cc3ccccc3)C2=O)CC1	0	0	0	0	0
CCN(CC)S(=O)(=O)c1ccc(-c2nnc(SCC(=O)N3CCOCC3)o2)cc1	0	0	0	0	0
c1ccc(CN2CCN(c3nc(-c4ccccn4)nc4ccccc34)CC2)cc1	0	3.2	45	0	14
COc1ccc(-c2nn(-c3ccccc3)cc2CNC(=O)c2cccc([N+](=O)[O-])c2)cc1	0	-	-	0	-
O=[N+]([O-])c1ccc(N=Nc2ccc(O)cc2O)cc1	1.9	3.2	40	2.4	18
CCN(CC)S(=O)(=O)c1ccc(OC)c(NC(=O)CSc2ccccc2)c1	0	-	-	0	-
CCOC(=O)c1csc(NNC=O)n1	0	-	-	0	-
Cc1cc(C)cc(C(=O)O/N=C(\N)c2ccc(Br)cc2)c1	0	34	0	0	0
COc1ccc(Cl)cc1NC(=O)Cn1c(=O)n2nc(C)nc2c2ccccc21	0	0.9	0	0	0
O=C(CCCO)CCCCCCCCC[C@H]1N[C@H](CO)[C@@H](O)[C@@H]1O	0	-	-	0	-
CCOC(=O)c1[nH]c2ccccc2c1NC(=S)Nc1cccc(C)c1	0	-	-	0	-
O=C(N/N=C\c1ccc([N+](=O)[O-])s1)c1cncc(Br)c1	3.4	-	-	1.5	-
CCOC(=O)c1oc2ccccc2c1NC(=O)c1cccc(OC)c1OC	0	30	0	0	0
Cc1cc(C(=O)CSc2n[nH]c(N)n2)c(C)n1-c1ccc(F)cc1	0	40	0	0	0
COc1ccc(C(=O)N(Cc2ccco2)Cc2cc3cc(C)ccc3[nH]c2=O)cc1OC	-	0	0	-	0
COc1ccc(NC(=O)C(NC(=O)c2ccc(=O)[nH]c2)c2ccc(OC)cc2)cc1 (stereo not drawn)	0	-	-	0	-
SMILES	HCT116 bCat-KO	H69AR growth 86K	Fibroblast inh	HCT116 PTEN-null	HUVEC prolif 384
CCN1CCN(Cc2ccc(OCc3ccccc3)cc2)CC1	1.0	0	0	1.2	0
COC(=O)c1ccc(C(=O)OC)c(NC(=O)CN2CCN(c3ccccc3)CC2)c1	0	15.7	0	0	0
Cc1c(C(=O)NC2CCCc3ccccc32)oc2ccc(S(=O)(=O)N3CCCCC3)cc12 (stereo not drawn)	0	-	-	0	-
CCCCn1c(=N)n(CC(O)COc2ccc(C)cc2)c2ccccc21 (stereo not drawn)	2.0	7.4	0	1.7	0
Fc1cccc(NC(=S)NCCN2CCOCC2)c1	0	-	-	0	-
Cc1ccc(C(=O)OC2OC(=O)C(Cl)=C2N2CCOCC2)cc1 (stereo not drawn)	0	-	-	0	-
COc1ccc(C(C(=O)NC2CCCC2)N(C(=O)c2snc(-c3ccc(F)cc3)c2N)c2ccc(F)cc2)cc1 (stereo not drawn)	5.5	-	-	0	-
CCOC(=O)/C(=C\c1ccc(OC(F)F)cc1)C1=Nn2c(nnc2-c2ccc(Cl)cc2)SC1	1.4	-	-	2.1	-
Cc1ccc(/C=N/NC(=O)c2cc(C3CC3)nc3ccccc23)o1	0	-	-	0	-
O=C(NCc1ccco1)c1cc2n(n1)C(C(F)(F)F)CC(c1ccc(Cl)c(Cl)c1)N2 (stereo not drawn)	0	31.2	0	0	0
Oc1ccc(CN2CCCc3ccccc32)c2cccnc12	0	34	0	0	0
CCCCCCn1c(N2CCN(c3ccccc3)CC2)nc2c1c(=O)n(C)c(=O)n2C	0	0	0	0	23
CN1CCN(C2=C(Cl)C(=O)N(Cc3ccccc3)C2=O)CC1	0	39.1	0	0	0
Cc1cc(C)c2nc(NNC(=O)c3cc(-c4cccs4)nc4ccccc34)sc2c1	0	-	-	0	-
COC(=O)C1=C(C)OC(N)=C(C#N)C1c1c(C)nn(-c2ccccc2)c1Cl (stereo not drawn)	0	39	0	0	0
COC(=O)/C=C/c1ccc(OC(=O)c2ccncc2)cc1	0	-	-	0	-
O=C(c1ccc2c(c1)N(Cc1ccccc1)C(=O)c1ccccc1S2)N1CCCC1	0	29	0	0	0
O=C(Nc1cccnc1)c1ccc(Br)s1	0	7.5	35.3	0	0
CCC(=O)Nc1nnc(SCC(=O)N2c3ccccc3CC2C)s1 (stereo not drawn)	0	0	37	0	0
O=C(Oc1ccc(Cl)c2cccnc12)c1ccco1	5.3	1.3	4.2	0	0
O=C(CCN1CCOCC1)c1ccccc1	1.2	0	0	1.0	0
O=C(O)CC(Cc1ccccc1)c1ccc2c(c1)OCO2 (stereo not drawn)	0	0	0	0	0
Cc1ccccc1Cc1c(C)nc2c(C(=O)NCc3ccc4c(c3)OCO4)cnn2c1C	0	29	0	0	0
O=C(Cc1cccc2ccccc12)NC(NC(=S)Nc1ccccc1Cl)C(Cl)(Cl)Cl (stereo not drawn)	0	-	-	0	-
CC(=O)C1C(c2ccc(Br)cc2)C2C(C)=NN=C2CC1(C)O (stereo not drawn)	0	-	-	0	-
SMILES	HCT116 bCat-KO	H69AR growth 86K	Fibroblast inh	HCT116 PTEN-null	HUVEC prolif 384
CCOc1cc(C(=O)Nc2cc(C)ccn2)cc(OCC)c1OCC	0	0	0	0	0
CCC(C)(C)n1nnnc1C(c1cc2ccc(OC)cc2[nH]c1=O)N1CCc2ccccc2C1 (stereo not drawn)	0	0	0	2.9	0
COC(=O)c1ccccc1NC(=O)c1ccc(-c2ccccc2F)o1	0	13	0	0	0
CCCCCCNC(=O)CC(c1ccccc1)c1cc(Br)ccc1O (stereo not drawn)	0	0	0	0	11
CCOC(=O)CNC(=O)c1ccccc1	0	0	0	0	0
CCCC1=Nc2cc(C(=O)NCCCOC(C)C)ccc2Sc2ccccc21	0	16	0	0	0
Oc1oc(-c2ccccc2)nc1C=Nc1ccccc1	0	0	0	0	0
COc1ccc(S(=O)(=O)NCC(=O)N(CC(=O)NCC2CCCO2)c2cc(C)ccc2C)cc1 (stereo not drawn)	0	37	0	0	0
Cc1ccc(C2CC2C(=O)NNC(=S)Nc2cccc(Cl)c2)cc1 (stereo not drawn)	0	17	0	0	0
O=C(CSc1nc(-c2ccco2)cc(C(F)(F)F)n1)Nc1ccc2c(c1)CCC2	0	21	0	0	0
O=C(CCC1COc2ccccc2O1)Nc1ccc(Cl)cn1 (stereo not drawn)	0	0	0	0	15.1
O=C(COc1ccccc1)N/N=C/c1ccc([N+](=O)[O-])o1	1.3	-	-	1.0	-
COc1ccc(CN2CCN(c3cc(C)nc4c5c(C)cc(C)nc5nn34)CC2)cc1F	-	0	0	-	0
Cc1cccc(CC(=O)Nc2cc(C)c3c(=O)oc4ccccc4c3n2)c1	0	11.5	0	0	0
Cc1ccc(-c2nc3ccccc3n3nnnc23)cc1	0	0	0	0	0
